Experimental data from different studies.
Compare with care: the assays were run in different laboratories.
Effect on: ABTS scavenging

Cc1ccc(NC(=O)Cc2c[nH]c3ccccc23)c(C)c1 — IC50: 1900 nM
COc1ccc(-c2nc3cc(Cl)ccc3[nH]2)cc1OCc1ccccc1 — IC50 (absorbance): 1750 nM
Cc1cc(C(C)(C)C)c(O)c(C(C)(C)C)c1 — IC50: 6.99 µg/mL
O=c1oc2c(O)c(O)cc3c(=O)oc4c(O)c(O)cc1c4c23 — IC50 (absorbance): 5760 nM
O=C1O[C@H]([C@@H](O)CO)C(O)=C1O — IC50: 1.4 µg/mL
O=C(O)c1cc(O)c(O)c(O)c1 — IC50 (absorbance): 8190 nM
Clc1ccc2[nH]c(-c3ccccc3OCc3ccccc3)nc2c1 — IC50 (absorbance): 1780 nM
COC(=O)c1cc(O)c(O)c(O)c1 — IC50 (absorbance): 14200 nM
COc1ccc(-c2nc3ccccc3[nH]2)cc1OCc1ccccc1 — IC50 (absorbance): 1760 nM
O=C(Cc1c[nH]c2ccccc12)Nc1ccc(Cl)cc1 — IC50: 460 nM
O=c1c(O[C@@H]2O[C@H](CO)[C@@H](O)[C@H](O)[C@H]2O)c(-c2ccc(O)c(O)c2)oc2cc(O)cc(O)c12 — IC50 (absorbance): 6510 nM
O=C(Cc1c[nH]c2ccccc12)Nc1ccc(F)cc1F — IC50: 1310 nM
Cc1cc2nc(-c3ccccc3OCc3ccccc3)[nH]c2cc1C — IC50 (absorbance): 1780 nM
O=C(Cc1c[nH]c2ccccc12)Nc1ccc(Br)cc1 — IC50: 580 nM
O=c1c(O[C@@H]2O[C@H](CO)[C@@H](O)[C@H](O)[C@H]2O)c(-c2ccc(O)cc2)oc2cc(O[C@@H]3O[C@H](CO)[C@@H](O)[C@H](O)[C@H]3O)cc(O)c12 — IC50 (absorbance): 30600 nM
